In brackets after ≈: the same amount, converted by molar mass.
Legend:
Vero [1] = assay: Cytotoxicity against african green monkey Vero cells at 1.0 uM; assay type: cell-based; details: chlorocebus sabaeus
Summary of the method: (§1)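 Microtiter cytotoxicity assay run in parallel on Vero and TZM CD4+ CCR5+ cells. Serially diluted drug was applied, and viability was measured with a commercial cell viability assay. Values are reported as percent reduction in cell viability.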

[2] = tested on: Human immunodeficiency virus 1; assay: Antiviral activity against HIV1 at 1.0 uM by luciferase assay; assay type: functional; details: for inhibition at 1 µM: Human immunodeficiency virus 1
Summary of the method: (§2)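 Pseudotyped HIV-1 assay: drug was serially diluted from 10 µM down to 0.1 nM and tested against 100 TCID50 of HIV ADA infecting TZM CD4+ CCR5+ cells. Infection was read on day 3 post-infection as reporter luciferase activity using a commercial kit, and results are given as percent inhibition. Controls were infected cells without drug, a pseudovirus with a non-specific envelope, and an RT inhibitor.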

Vero [3] = assay: Cytotoxicity against african green monkey Vero cells at 10 uM; assay type: cell-based; details: chlorocebus sabaeus; summary of the method: as §1
[4] = tested on: Human immunodeficiency virus 1; assay: Antiviral activity against HIV1 at 10 uM by luciferase assay; assay type: functional; details: for inhibition at 10 µM: Human immunodeficiency virus 1; summary of the method: as §2
[5] = tested on: Mycobacterium tuberculosis; assay: Antimicrobial activity against Mycobacterium tuberculosis; assay type: functional

Structure (SMILES)	Activity (Vero [1])	Inhibition [2]	Activity (Vero [3])	inhibition at 10 µM [4]	inhibition at 1 µM [2]	MIC [5]	Inhibition [4]
CCCc1cc(=O)oc2c3c(c4c(c12)OC(C)(C)C=C4)O[C@H](C)[C@@H](C)[C@@H]3O (racemic) [CALANOLIDE A]	0%	81%	0%	97%	–	–	–
CCCc1cc(=O)oc2c3c(c4c(c12)OC(C)(C)C=C4)O[C@H](C)C[C@@H]3O [(+)-11-DEMETHYL CALANOLIDE A]	0%	–	54%	98%	75%	–	–
Cc1cc(=O)oc2c3c(c4c(c12)OC(C)(C)C=C4)O[C@H](C)C[C@@H]3O [(+)-11-DEMETHYL CORDATOLIDE A]	0%	–	0%	0%	0%	–	–
Cc1cc(=O)oc2c3c(c4c(c12)OC(C)(C)C=C4)O[C@H](C)[C@@H](C)[C@@H]3O [(+)-CORDATOLIDE A]	0%	–	0%	85%	44%	–	–
CCCc1cc(=O)oc2c3c(c4c(c12)OC(C)(C)C=C4)O[C@@H](C)C[C@H]3O [(-)-11-DEMETHYL CALANOLIDE A]	0%	–	0%	0%	0%	–	–
Cc1cc(=O)oc2c3c(c4c(c12)OC(C)(C)C=C4)O[C@@H](C)C[C@H]3O [(-)-11-DEMETHYL CORDATOLIDE A]	0%	–	0%	0%	0%	–	–
CCCc1cc(=O)oc2c3c(c4c(c12)OC(C)(C)C=C4)O[C@@H](C)[C@H](C)[C@H]3O [(-)-CALANOLIDE A]	0%	–	0%	97%	67%	–	–
Cc1cc(=O)oc2c3c(c4c(c12)OC(C)(C)C=C4)O[C@@H](C)[C@H](C)[C@H]3O [(-)-CORDATOLIDE A]	0%	–	0%	0%	0%	–	–
CCCc1cc(=O)oc2c3c(c4c(c12)OC(C)(C)C=C4)O[C@H](C)[C@@H](C)[C@@H]3O [CALANOLIDE A]	1%	–	6%	–	86%	3.13 µg/mL (≈ 8.45 µM)	98%

From ChEMBL document CHEMBL1142352, “Chemical resolution of +/- -calanolide A, +/- -cordatolide A and their 11-demethyl analogues” (Bioorg Med Chem Lett, 2008)
